In PubChem BioAssay AID463104 (Sanford-Burnham Center for Chemical Genomics, 2010):
The campaign covered roughly 330,000 compounds. About 1,100 (0.33%) were called active. Only a selection was taken, and actives are over-represented in it overall. A number with no mark means an inactive call.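 How the source made its calls: active means versus positive control, 20 µM dose yields 30% or more activation; inactive means the rest.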

assay: activators of adaptive XBP1 UPR arm, primary screen, cell-based, CHO-XBP1 luciferase reporter, luminescence, uHTS (AID 463104); settings: IRE1-XBP1 UPR activation, at 20 µM, hits give high values, percent of tunicamycin response, DMSO as zero;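 further: 100% = tunicamycin at 10 µg/mL and 0% = DMSO only wells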
Outline: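 Test system: CHO-XBP1 luciferase reporter cells | Buffer or medium: Serum-containing F12 medium, 10% FBS | Schedule: 6 h compound exposure at 37 °C, 5% CO2 | Detection: Steady-Glo luciferase glow luminescence, 10 min after reagent addition | Read-out basis: Activation, % of tunicamycin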

Row | Structure (SMILES) | activation
1 | CCOC(=O)c1c(N)n(Cc2ccccc2)c2nc3ccccc3nc12 | 2.64%
2 | COC(=O)C1=C(c2ccccc2)C[C@@H]2CC[C@H]1N2C(=O)NCc1ccco1 | 1.2%
3 | COc1cc(Cn2c(N)c(C(=O)NCc3ccco3)c3nc4ccccc4nc32)cc(OC)c1OC | 35.8% (active)
4 | CC(C(=O)Nc1ccc(Cl)cc1Cl)N1CC=C(c2ccccc2)CC1 (stereo not given) | -1.2%
5 | CNC(=O)O/N=C(\N)Cc1csc2ccc(Cl)cc12 | 0.76%
